# Sampled rows, rich in hits. Any-hit rate of the full collection: about 2.1%.
# Hsp70 act: Hsp70 transcriptional activators, primary screen, cell-based, HeLa, Hsp70 promoter luciferase, luminescence, 10 µM | HeLa Hsp70 promoter luciferase reporter; scaled: vehicle 0, proteasome-inhibitor control 100% | activation, % at 10 µM | hit rate 0.04% among 200,000 | AID 1203, 2008;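 active = activation above the mean across all tested compounds plus 3 SD, cutoff set per campaign, cut at about 5.5% in these data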;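 also: 100% = MG132 at 30 µM as the positive control and 0% = DMSO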
# Dynein cargo inh: inhibitors of GR-EGFP nuclear translocation, primary screen, dynein cargo transport inhibitor project, imaging, high-content, 3617.4 mouse cells. test concentration mostly 20 µM; stimulated with dexamethasone, 1 µM; stronger effect = lower value. z-score, hits read low. hit rate 0.47% among 220,000;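 active = plate z-score of nuclear minus cytoplasmic receptor signal below a set negative limit, without overly bright fluorescence or cell loss, cut at about -3.5 in these data, passing the limit was not always enough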;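 also: z-score of nuclear minus cytoplasmic ring GR-EGFP intensity difference per well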
#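 medium = tetracycline-free induction medium containing charcoal-stripped FBS | also added = 1.0 µM final dexamethasone stimulus | schedule = 48 h induction, 1 h compound, 30 min dex at 37 °C | technique = fixed, Hoechst-stained cells imaged at 10x for EGFP | measure = GR-EGFP nuclear translocation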
# Autophagy HCS: autophagy modulators in MEF cells, primary screen, imaging, high-content, MEF GFP-LC3; MEF GFP-LC3 puncta imaging; test concentration mostly 10 µM; calls only at 10 µM (by protocol); hit rate 0.98% among 190,000; AID 463193, 2010;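 active = percentage of spot-positive cells more than 3 SD above its plate mean, without a fluorescence outlier flag or 80% toxicity; inconclusive = no clear call, values can overlap the other calls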;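 also: spot-positive cell cutoff set from DMSO-treated cells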
# MT stabilize HCS: microtubule stabilizers in HeLa cells, primary screen, imaging, high-content imaging | HeLa tubulin immunostaining HCS, 24 h; share of cells brighter than vehicle mean+2SD | % tubulin-high responders, % at 10 µM | hit rate 0.83% among 200,000 | AID 2205, 2009;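 active = plate Z-score above 3 for both tubulin-high and condensed-nucleus cell shares, with cell loss under 80%, at 10 µM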;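 also: anti alpha tubulin signal scored within the nucleus-defined area of each cell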
# bCat nuc transl: modulators of beta-catenin nuclear translocation, primary screen, imaging, HeLa cells, immunofluorescence, high-content. hit rate 0.3% among 190,000. nuclear translocation activity, % at 5 µM;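 active = nuclear translocation activity above 50% at 5 µM, with a well cell count of 50 or more; inconclusive = wells under 50 cells across six images, flagged as toxic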;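 also: per-cell ratio of nuclear to cytoplasmic median beta-catenin stain intensity; plate controls were DMSO negative control for no effect and GSK-3 inhibitor IX positive control for full effect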
#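 Test system: human HeLa cell line; Doses: 5 µM primary, 0.02–20 µM confirmation; Incubation: 24 h compound exposure, 37°C; Detection: beta-catenin immunofluorescence imaging with DAPI; Read-out: beta-catenin nuclear/cytoplasmic ratio, % activation.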
# Numbers without * were called inactive; i = inactive; ? = inconclusive; · = not tested or not shown; + = active, no number.
SMILES,Hsp70 act,Dynein cargo inh,Autophagy HCS,MT stabilize HCS,bCat nuc transl
Cc1ccc(NC(=O)CSc2nnc(-c3ccco3)c(-c3ccco3)n2)cc1,0,-0.59,i,29*,97*
O=C(O)c1ccccc1C(=O)N1CC=C(c2ccccc2)CC1,0,-0.086,i,2,0
CCN(CC)c1ccc(NC(=S)NCC2CCCO2)cc1 (stereo not drawn),0,-0.019,i,4,1
CN(Cc1cccs1)C(=O)Cn1cnc2ccccc2c1=O,0,-0.52,+,2,-1
CCOC(=O)N1CCC(NC(=O)CNS(=O)(=O)c2ccc(Br)s2)CC1,0,-0.028,i,20*,3
O=C(CCN1CCCCC1)NNC(=O)C12CC3CC(CC(C3)C1)C2,0,0.96,i,2,-1
CCOC(=O)c1cnn(-c2nc(-c3ccc(C)cc3)cs2)c1C(F)(F)F,0,-0.75,i,29*,-2
O=C(CC1C(=O)NCCN1C(=O)Nc1ccc(Cl)cc1)Nc1ccc(F)cc1 (stereo not drawn),0,-0.09,+,2,1
Cc1nc(-c2nc(-c3c(C(=O)NNC(=O)Nc4ccccc4)noc3C)cs2)cs1,·,0.32,·,·,-6
Cc1ccc(NC(=O)C2CC(=O)N(CCc3ccccc3)C2)c(C)c1 (stereo not drawn),0,-0.55,i,1,-1
O=C(N/N=C/c1cccs1)c1cc(-c2ccncc2)nc2ccccc12,0,-0.26,i,5,61*
COc1cc(C2C(C#N)=C(C)NC3=C2C(=O)c2ccccc23)cc(OC)c1OC (stereo not drawn),0,-1.1,i,16*,5
CC(C)N(Cc1cc2ccccc2[nH]c1=O)C(=O)C1CCCCC1,0,-0.4,+,1,-2
O=C(CCl)Nc1ccccc1Sc1ccccc1,0,-0.63,i,3,·
Cc1cc(C)cc(Nc2nc(-c3ccc(S(=O)(=O)N4CCCC4)cc3)cs2)c1,-1,2.5,i,19*,0
C/C(=N\NC(=O)c1cccc(S(=O)(=O)N2CCOCC2)c1)c1cc2ccccc2o1,·,-0.8,·,·,0
COc1cc(CC(=O)OCC(=O)c2ccc3c(c2)OCCO3)cc(OC)c1OC,0,0.46,+,17*,158*
CCOC(=O)N1CCN(C(=O)Nc2ccc3nc(C)sc3c2)CC1,0,0.55,i,4,0
O=c1[nH]c2ccc(F)cc2[nH]c1=O,0,0.42,+,4,1
CCN1/C(=C/c2cc[n+](C)cc2)C=Cc2cc(C)ccc21,-1,0.02,i,7,1
CCc1cc(C(=O)OC)c(NC(=O)CC2Nc3cc(C)c(C)cc3NC2=O)s1 (stereo not drawn),0,0.57,+,1,-2
CC1CCCC(CC(=O)O)(CC(=O)O)C1 (stereo not drawn),·,0.32,·,·,0
Cc1cc(C(=O)N/N=C/c2ccc(C)o2)c2ccccc2n1,0,-0.22,i,15*,32
O=C(COC(=O)c1ccc(S(=O)(=O)N2CCCC2)cc1)NCc1ccco1,·,-0.13,·,·,0
Cc1nn(-c2ccccc2)c(Cl)c1/C=N/NC(=O)OC(C)(C)C,0,0.79,i,5,0
SMILES,Hsp70 act,Dynein cargo inh,Autophagy HCS,MT stabilize HCS,bCat nuc transl
CCN(CC)C(=O)c1sc2nc(-c3cccs3)cc(-c3ccc(Cl)cc3)c2c1N,0,0.94,+,2,1
COc1cccc(C(=O)N/N=C(/c2ccccc2)c2ccccn2)c1,0,1,+,2,-1
Cc1cc(=O)oc2cc(OCC(=O)N3c4ccccc4CC3C)ccc12 (stereo not drawn),0,-0.11,i,51*,-7
Cc1ccc(-c2cc(C(F)F)n3ncc(C(=O)N4CCc5ccccc54)c3n2)cc1,0,0.91,+,11*,6
Cc1nc(Sc2nnnn2C)c2c3c(sc2n1)CCC3,0,0.42,+,4,2
Cc1cc(/C=C2\SC(=Nc3ccc(F)cc3)NC2=O)c(C)n1-c1ccc(S(N)(=O)=O)cc1,0,0.15,i,14,160*
C/C(=N\NC(N)=S)C1C2C3CC4C5CC(C42)C1C53 (stereo not drawn),0,-1.5,i,7.4*,0
COc1ccccc1OCC(O)Cn1c(=N)n(CCN2CCCCC2)c2ccccc21 (stereo not drawn),0,1,+,2,·
Cc1cc(/C=C2\SC(=S)NC2=O)c(C)n1-c1ccc(O)cc1,·,-0.88,·,·,0
CCC1=C(OC(=O)N(CC)CC)N2C(=O)OC(=NCCc3c[nH]c4ccccc34)[C@]2(Cc2ccccc2)[C@H]2C1=CC[C@H]1C(=O)N(CC)C(=O)[C@H]12,·,-0.29,·,·,1
Oc1cc(NCc2cccnc2)ccc1-c1nc2ccccc2o1,1,-0.55,+,2,2
c1ccc(CCNc2nc(-c3ccncc3)nc3ccccc23)cc1,·,0.84,·,·,39
CCN(CC)S(=O)(=O)c1ccc2c3c(cccc13)C(=O)N2,0,-0.77,+,2,0
O=[N+]([O-])c1ccc(-c2ccc(/C=N/Nc3nc(N4CCCC4)nc(N4CCCC4)n3)o2)cc1,0,2.5,+,35*,-4
O=C(Cc1cccs1)N1CCN=C1SCc1ccccc1F,0,-0.41,+,2,3
COc1ccc(C2N(Cc3ccccc3)CCN2Cc2ccccc2)cc1[N+](=O)[O-],0,0.94,+,5,-3
COc1ccc(Nc2cc(C)nc3nc(C)nn23)c(OC)c1,0,0.21,i,3,-1
N#Cc1cc2ccccc2nc1N,0,-0.062,+,4,-2
Cc1cc(C)n2cc(CSc3ccccn3)nc2n1,0,1.2,+,3,-6
c1ccc2c(c1)oc1c(NCCCn3ccnc3)ncnc12,0,3.4,+,2,0
Cc1cc(/C=N/NC(=O)c2ccccc2F)c(C)n1-c1ccccc1,0,0.29,i,4,1
Cc1ccc(S(=O)(=O)Nc2ccccc2-c2ccccc2)cc1,0,-0.25,+,36*,62*
Cc1nn(C)c(C)c1NC(=O)c1ccccc1NC(=O)Nc1ccccc1,·,1.4,·,·,2
c1ccc2c(CCNc3ncnc4nc[nH]c34)c[nH]c2c1,0,-0.56,i,17*,13
Cc1ccc(C2N=C(N)Nc3nc(=O)c4ccccc4n32)cc1 (stereo not drawn),·,0.13,·,·,-1
CCOC(=O)N1CCN(CCC(=O)Nc2cc([N+](=O)[O-])ccc2OC)CC1,0,2.3,i,2,0

# Screening results deposited in PubChem by several laboratories.
